Among the data in the array DNA melting data of Ke et al. (doi:10.1101/2024.01.08.574731) are folding enthalpy and Tm values, retold here.

A short description of data set [1]: folding enthalpy; higher = less favourable; fluorescence melt of hairpins on a sequencing array, two-state fit. To be noted: sodium 0.088 M. An outline of the steps:
(§1)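 Bootstrapped two-state fits yielded melting temperature and folding enthalpy for library hairpins. Cy3 fluorescence, with annealed Cy3 and quencher oligos, was imaged on a sequenced MiSeq flow cell in 50 mM Na-HEPES pH 8.0, 25 mM NaCl in 2.5 °C steps up to 60 °C, and normalised to pre-quench Cy3 and to control constructs. Four replicates were combined by inverse variance, and fitted temperatures were raised by 9.35 °C to match UV melts.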

Data set [2] is described as follows: melting temperature; fluorescence melt of hairpins on a sequencing array, two-state fit, raised by 9.35 °C to match UV melts. To be noted: sodium 0.088 M. Put shortly:
as §1

Turning to GCCGTGGCGAAAGCCGGC (((..(((....)))))), in data set [1], the folding enthalpy is -21.4 kcal/mol. The Tm in data set [2] was found to be 62.8 °C.
Regarding GGCCTTGAAAAAGGCC ((((((....)))))), the folding enthalpy in data set [1] is -39.9 kcal/mol. For the same sequence, the Tm in data set [2] came to 68.4 °C.
As to GCTGGCGAAAGCCTAGC ((((((....))).))), the folding enthalpy in data set [1] is -19.4 kcal/mol. The Tm in data set [2] is 59.3 °C.
The matching figures for GTAACACGAAAGTGATAC (((.(((....))).))): -25.5 kcal/mol and 46.8 °C.
The matching figures for GGCACATCGAAAGATGCC (((..(((....)))))): -14.7 kcal/mol and 42.8 °C.
The like results for GTCGCCCCGAAAGGGGAC (((..(((....)))))) were, in that order, -9.73 kcal/mol and 40.1 °C.
For GCGCCGCGAAAGCGAGGC ((..(((....)))..)), in data set [1], the folding enthalpy is -13.7 kcal/mol. The Tm in data set [2] is 54.8 °C.
The like results for GATCAAGGGTTTGATC ((((((....)))))) were, in that order, -26.2 kcal/mol and 43 °C.
The like results for GTTTCCGAAAGGAGGAAC ((((((....)))..))) were, in that order, -9.8 kcal/mol and 27.4 °C.
On to GTTGGCGAAAGCCTCAAC ((((((....)))..))), for which the folding enthalpy in data set [1] was -10.6 kcal/mol. In addition, the Tm in data set [2] came out at 29.9 °C.
Take GTGCTCGGAAACGAGTAC ((.((((....)))).)): in data set [1], the folding enthalpy was -43.8 kcal/mol. In addition, in data set [2], the Tm turned out to be 55.4 °C.
The like results for CGCCCGGAAACGGACGCG ((((((....)))..))) were, in that order, -12.2 kcal/mol and 50.2 °C.
On to GTATCGCGAAAGCGTAC (((.(((....)))))), for which, in data set [1], the folding enthalpy was -12.1 kcal/mol. Besides, the Tm in data set [2] is 44.5 °C.
Consider CGACCGGAAACGGATTCG ((((((....)))..))), for which the folding enthalpy in data set [1] is -16.2 kcal/mol. Also, the Tm in data set [2] amounted to 33.6 °C.
Regarding GATTGAGGAAACTCGATC (((.(((....))).))), the folding enthalpy in data set [1] was -33.1 kcal/mol. For the same sequence, the Tm in data set [2] worked out at 43.2 °C.
GCTTGGGGAAACCCAGGC ((.((((....)))).)): the folding enthalpy in data set [1] was -36.8 kcal/mol. Further, the Tm in data set [2] was found to be 52.4 °C.
In the case of GTTCGTGGAAACATGGAC ((.(.((....)).).)), the folding enthalpy in data set [1] was -16.1 kcal/mol. Also, the Tm in data set [2] was determined as 34.7 °C.
The matching figures for GTAGCCGAAAGGCGTAC ((((((....))).))): -15.7 kcal/mol and 57.5 °C.
The like results for GCTTGCGAAAGCACGAGC ((((((....)))..))) were, in that order, -15.9 kcal/mol and 46.9 °C.
The matching figures for GATCTTTATGAAGATC ((((((....)))))): -36.5 kcal/mol and 44.9 °C.
GCGTCTTAACGC ((((....)))): the folding enthalpy in data set [1] was -26.4 kcal/mol. In addition, the Tm in data set [2] worked out at 57.5 °C.
The matching figures for GGTGCGGGAAACTGCACC (((((.(....).))))): -40.6 kcal/mol and 63.1 °C.
For the sequence GCTACGGAAACGTAGC ((((((....)))))), in data set [1], the folding enthalpy is -42 kcal/mol. Besides, the Tm in data set [2] was determined as 66.5 °C.
GCGCCGCGAAAGCTACGC (((..((....))..))): the folding enthalpy in data set [1] is -20.9 kcal/mol. For the same sequence, the Tm in data set [2] stood at 53.5 °C.
Take GTTCGGGGAAACTCGAAC (((((.(....).))))): the folding enthalpy in data set [1] is -30.8 kcal/mol. Also, the Tm in data set [2] came to 51.3 °C.
Regarding GAGGCCGGAAACGGCCCC (.(((((....))))).), the folding enthalpy in data set [1] was -6.76 kcal/mol. The Tm in data set [2] turned out to be 51.2 °C.
On to GGAAGTGGAAACACTTTC (.(((((....))))).), for which the folding enthalpy in data set [1] is -26.6 kcal/mol. In addition, the Tm in data set [2] is 45.2 °C.
The like results for CAATTGAAAAATTG (((((....))))) were, in that order, -13.6 kcal/mol and 35.6 °C.
The like results for GGTTGGGGAAACTCAACC (((((.(....).))))) were, in that order, -38.4 kcal/mol and 51.1 °C.
The like results for GGCGTGGGAAACCATGCC (((.(((....))).))) were, in that order, -44.5 kcal/mol and 61.4 °C.
Turning to GCCTACGAAAGTAGGGGC ((((((....)))..))), the folding enthalpy in data set [1] was -14.4 kcal/mol. Moreover, the Tm in data set [2] came to 61.3 °C.
The matching figures for GCAGTCGAAAGACTTGC ((((((....))).))): -22.6 kcal/mol and 50.4 °C.
For the sequence GTGAACCGAAAGGTACAC (((.(((....))).))), the folding enthalpy in data set [1] was -35.7 kcal/mol. Also, the Tm in data set [2] was 54.3 °C.
As to GATCACTCTTGTGATC ((((((....)))))), the folding enthalpy in data set [1] was -38.5 kcal/mol. For the same sequence, in data set [2], the Tm came to 56.7 °C.
On to GATCTGATAGCAGATC ((((((....)))))), for which the folding enthalpy in data set [1] was -34.4 kcal/mol. Besides, the Tm in data set [2] is 46.8 °C.
Turning to GGGTGCGAAAGCATGCCC ((((((....)))..))), the folding enthalpy in data set [1] is -15.7 kcal/mol. In data set [2], the Tm turned out to be 49.6 °C.
In the case of GATGGTGCGAAAGCAATC (((..(((....)))))), the folding enthalpy in data set [1] was -8.86 kcal/mol. The Tm in data set [2] came to 28.7 °C.
